Article PMC4779681 (Journal of immunology (Baltimore, Md. : 1950), 2016)

Columns and labels:
OT-I T cells [1] = assay: OT-I primary effector and memory populations after LM-OVA APL infection; format: in vivo, mouse; settings: for Memory OT-I cells (frequency/number) in pooled secondary lymphoid organs: LM-N4 OVA or LM-V4 OVA infection, week 4-5 post infection, Thy1.1 enrichment; for CD45RB^hi frequency, primary effectors: OT-I in blood, day 7 post LM infection; for CD45RB^hi frequency, memory cells: OT-I in secondary lymphoid tissue, 4 weeks post LM infection; for IL-2 expression by primary effectors: day 7 primary effectors; for Memory phenotype markers CD44, CD127, CD69, Granzyme B: memory OT-I cells primed by LM-OVA APL
Summary of the method: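 OT-I donor cells (1.0 × 10⁴, Thy1.1⁺, in PBS) given i.v. to CD45.1⁺ male hosts; 10⁴ CFU LM-OVA APL i.p. 24 h later. Day 7: blood with RBC lysis, gated CD8⁺CD44^hiThy1.1⁺. Week 4 (day 28–35): spleen plus pooled LNs, anti-Thy1.1 PE/anti-PE bead enrichment. Cytokines by intracellular staining after 5 h at 37 C with 1 μM N4 OVA peptide plus GolgiPlug. Counts by counting beads.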

OT-I T cells [2] = assay: Secondary effectors after N4 OVA peptide footpad rechallenge; format: in vivo, mouse; settings: for CD45RB^hi frequency, secondary effectors: N4 OVA peptide 10 μg per hind foot pad, draining popliteal LN, 5 days later; for CD62L^lo frequency, CD45RB^lo vs CD45RB^hi fraction: CD45RB^lo vs respective CD45RB^hi population
OT-I T cells [3] = assay: In vitro OVA APL OT-I stimulation; format: cell-based, mouse; settings: for hnRNPLL expression: OT-I cells primed with peptide 3 days in vitro (0.1 μM)
OT-I T cells [4] = assay: Sorted Q4 OVA primed OT-I cells transferred and rechallenged with N4 OVA peptide; format: in vivo, mouse; settings: N4 OVA peptide rechallenge in naïve congenic hosts, day 5, p=0.0012
Summary of the method: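 OT-I splenocytes (3×10⁶) were primed for 3 days with 0.1 μM Q4 OVA peptide, 0.1 μg/mL anti-CD28 and 10 ng/mL IL-2. Dead cells were removed, then cells were cultured overnight in 10 ng/mL IL-15. Live CD8⁺CD44^hiThy1.1⁺ cells were sorted into CD45RB^hi/lo, transferred to naïve congenic hosts and rechallenged with N4 OVA peptide. CD45RB was assessed 5 days later; 2–3 independent experiments.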

OT-I T cells [5] = format: in vivo, mouse; settings: vs N4 OVA primed
Summary of the method: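 Memory mice, OT-I-transferred and LM-infected, received full-thickness tail and ear skin grafts expressing N4 OVA on the dorsal thorax 5 weeks post infection. Draining LN OT-I cells were counted with counting beads on day 5 post graft. Fold expansion was taken from day 0 to day 5.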

OT-I T cells [6] = settings: between N4 and V4 OVA; cited from earlier work

| Sequence | Memory OT-I cells (frequency/number) in pooled secondary lymphoid organs (OT-I T cells [1]) | CD45RB^hi frequency, primary effectors (OT-I T cells [1]) [%] | CD45RB^hi frequency, memory cells (OT-I T cells [1]) [%] | IL-2 expression by primary effectors (OT-I T cells [1]) | Memory phenotype markers CD44, CD127, CD69, Granzyme B (OT-I T cells [1]) | CD45RB^hi frequency, secondary effectors (OT-I T cells [2]) [%] | CD62L^lo frequency, CD45RB^lo vs CD45RB^hi fraction (OT-I T cells [2]; secondary effectors) | hnRNPLL expression (OT-I T cells [3]) | further results |
| --- | --- | --- | --- | --- | --- | --- | --- | --- | --- |
| SIINFEKL [N4 OVA] | 8.0×10^4±3.3×10^4 | 48.9±2.2 | 54.7±6.76 | similarly low levels of IL-2 | high levels of CD44 and CD127, and low levels of CD69 and Granzyme B | 30.2±3.39 | greater frequency | increased | Nur77 and CD69 expression, CD45RB^hi vs CD45RB^lo cells (OT-I T cells [3]; V4 OVA Tm cells restimulated 5 h with N4 OVA or OVA APL, 0.1 μM): significantly greater in CD45RB^hi cells |
| SIIQFEKL [Q4 OVA] | – | – | – | – | – | – | – | – | Proliferation of sorted CD45RB^hi vs CD45RB^lo cells (OT-I T cells [4]): proliferated to a significantly greater number |
| SIIVFEKL [V4 OVA] | 1.3×10^3±5.3×10^2 | 68.7±3.6 | 79.3±3.4 | similarly low levels of IL-2 | high levels of CD44 and CD127, and low levels of CD69 and Granzyme B | 19.6±1.96 | greater frequency | not induced | Fold lower frequency of CD8^+ OT-I effectors in blood vs N4 OVA priming (OT-I T cells [1]; day 7 post LM infection (10^4 CFU i.p.), 10^4 OT-I transferred): ~ 80 fold; Fold lower frequency of memory OT-I cells vs N4 OVA priming (OT-I T cells [1]; secondary lymphoid organs, memory, LM infection): 61 fold; Fold expansion of memory cells post graft (OT-I T cells [5]; day 0 to day 5 post N4 OVA skin graft): greater fold expansion; Number of OT-I cells recovered in draining lymph nodes (OT-I T cells [5]; day 5 post N4 OVA skin graft): fewer; PD-1 expression in CD45RB^lo fraction (OT-I T cells [2]; secondary effectors): significantly upregulated; IL-2Rβ (CD122) expression (OT-I T cells [2]; secondary effectors, CD45RB^lo vs CD45RB^hi): significantly lower; CD62L^lo frequency within CD45RB^lo population (OT-I T cells [2]; secondary effectors, V4 OVA vs N4 OVA primed CD45RB^lo): slightly smaller frequency; IFN-γ^+ or TNF^+ frequency, CD45RB^lo vs CD45RB^hi (OT-I T cells [2]; secondary effectors, high affinity rechallenge): did not possess greater frequencies; Loss of CD45RB^hi cells relative to resting memory (OT-I T cells [2]; secondary effectors, vs N4 OVA primed): significantly greater; IL-2Rα (CD25) expression, CD45RB^lo cells (OT-I T cells [2]; vs CD45RB^hi cells and N4 OVA primed CD45RB^lo cells): significantly higher levels; Range in relative functional avidity (OT-I T cells [6]): 680 fold |
